According to paper PMC2233905 (The Journal of General Physiology, 2004):

Experiments:
hEag1 channels = molecular target: T1, hEag1 channels (Homo sapiens, UniProt O95259); test: Whole-cell patch-clamp of hEag1 currents in stably transfected HEK-293 cells; format: cell-based
T1 sequence (O95259 1-989): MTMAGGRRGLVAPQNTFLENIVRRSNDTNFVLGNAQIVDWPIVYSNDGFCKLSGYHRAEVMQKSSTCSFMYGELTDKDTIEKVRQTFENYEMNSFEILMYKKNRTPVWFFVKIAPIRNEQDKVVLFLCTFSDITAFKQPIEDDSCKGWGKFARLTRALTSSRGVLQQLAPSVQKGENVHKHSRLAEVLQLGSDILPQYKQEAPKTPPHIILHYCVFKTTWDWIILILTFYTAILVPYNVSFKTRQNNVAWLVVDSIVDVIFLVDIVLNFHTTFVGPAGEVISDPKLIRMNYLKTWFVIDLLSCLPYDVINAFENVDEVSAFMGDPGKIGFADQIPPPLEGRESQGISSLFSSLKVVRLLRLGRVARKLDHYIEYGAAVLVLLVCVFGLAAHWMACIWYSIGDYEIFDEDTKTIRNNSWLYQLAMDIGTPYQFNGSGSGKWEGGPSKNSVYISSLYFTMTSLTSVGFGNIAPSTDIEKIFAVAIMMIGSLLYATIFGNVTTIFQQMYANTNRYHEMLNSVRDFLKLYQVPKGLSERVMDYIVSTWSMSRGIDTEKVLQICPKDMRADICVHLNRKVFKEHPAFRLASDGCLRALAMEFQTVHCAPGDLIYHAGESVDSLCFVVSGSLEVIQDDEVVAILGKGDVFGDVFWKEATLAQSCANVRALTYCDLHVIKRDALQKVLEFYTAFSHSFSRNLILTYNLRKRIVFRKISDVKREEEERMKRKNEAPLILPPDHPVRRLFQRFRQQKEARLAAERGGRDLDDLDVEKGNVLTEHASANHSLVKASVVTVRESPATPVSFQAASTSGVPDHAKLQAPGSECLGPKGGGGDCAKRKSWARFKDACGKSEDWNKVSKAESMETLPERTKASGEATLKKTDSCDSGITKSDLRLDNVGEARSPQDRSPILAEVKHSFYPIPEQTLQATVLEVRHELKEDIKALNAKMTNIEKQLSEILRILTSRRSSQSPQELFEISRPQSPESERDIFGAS

Kv2.1 = molecular target: T2, Kv2.1 (Homo sapiens, UniProt Q14721); test: Kv2.1 channels; format: cell-based; conditions: concentrations up to 10 μM, unpublished data
T2 sequence (Q14721 1-858): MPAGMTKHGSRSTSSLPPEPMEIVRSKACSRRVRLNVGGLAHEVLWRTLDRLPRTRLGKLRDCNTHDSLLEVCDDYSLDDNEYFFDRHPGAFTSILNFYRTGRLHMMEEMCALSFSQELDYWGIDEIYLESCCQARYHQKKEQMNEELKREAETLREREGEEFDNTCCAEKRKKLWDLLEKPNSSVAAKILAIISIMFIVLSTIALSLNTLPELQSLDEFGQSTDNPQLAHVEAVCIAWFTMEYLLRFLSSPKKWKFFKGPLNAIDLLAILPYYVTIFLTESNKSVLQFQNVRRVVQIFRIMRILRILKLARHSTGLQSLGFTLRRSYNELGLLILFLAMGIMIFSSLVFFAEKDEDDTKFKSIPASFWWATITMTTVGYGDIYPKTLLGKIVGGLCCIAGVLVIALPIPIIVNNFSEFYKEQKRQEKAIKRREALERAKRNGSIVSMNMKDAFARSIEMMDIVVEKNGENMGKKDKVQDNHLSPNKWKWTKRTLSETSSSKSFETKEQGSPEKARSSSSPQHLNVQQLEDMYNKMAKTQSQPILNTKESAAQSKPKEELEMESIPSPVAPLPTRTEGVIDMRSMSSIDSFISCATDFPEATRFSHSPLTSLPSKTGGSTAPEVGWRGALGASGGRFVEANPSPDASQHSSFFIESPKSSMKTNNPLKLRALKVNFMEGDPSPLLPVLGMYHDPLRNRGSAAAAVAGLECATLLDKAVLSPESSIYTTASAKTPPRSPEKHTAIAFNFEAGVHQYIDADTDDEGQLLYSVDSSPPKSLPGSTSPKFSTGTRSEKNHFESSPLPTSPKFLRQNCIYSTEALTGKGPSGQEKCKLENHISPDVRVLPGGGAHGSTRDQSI

[1] = Ionization: pKa and calculated protonated fractions; format: physicochemical
Summary of the method: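 Fractions of unprotonated, monoprotonated and diprotonated test compound were calculated from its two pKa values at pH 6.4, 7.4 and 8.4. The diprotonated percentage was 100 × [H+]2 divided by the summed-species denominator. Protonated fractions in the pH 7.4 recording solution were predicted the same way.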

[2] = 10 μM imipramine or 1 μM astemizole
[3] = 200 μM internal TEA, 80 mV, 10 μM imipramine or 1 μM astemizole
[4] = control, 80 mV, 10 μM imipramine or 1 μM astemizole
[5] = nonsaturating concentrations, 80 mV

Kd (hEag1 channels): 109 nM
voltage dependence of block (hEag1 channels): insensitive to membrane potential
current blocked (hEag1 channels; 100 nM astemizole in the presence of 5 μM imipramine, 60 mV): 38 ± 5%
current blocked (hEag1 channels; 100 nM astemizole, control external solution, 60 mV): 66 ± 3%
k of exponential fit to τclose(V) (tail current deactivation) (hEag1 channels; [2]): −0.025
τ(0) of exponential fit to τclose(V) (tail current deactivation) (hEag1 channels; [2]): 10.75 ms
τ∞ of exponential fit to τclose(V) (tail current deactivation) (hEag1 channels; [2]): 0.75 ms
effect on whole-cell current when added to the intracellular solution (hEag1 channels; 25 μM in intracellular pH 6.4 solution (unpublished data)): substantial block
reduction of potency in the presence of internal TEA (hEag1 channels; 200 μM internal TEA): ~50%
current blocked (hEag1 channels; [3]): 42 ± 12%
τblock (hEag1 channels; [3]): 1084 ± 158 ms
effect of external TEA on the block (hEag1 channels; 7 mM external TEA): did not affect
IC50 (hEag1 channels; IC50(V), voltage-independent line through IC50 data, test potentials 20–120 mV): 120 nM
IC50 (hEag1 channels; IC50, whole-cell, pHext//pHint 6.4//7.35): 419 ± 68 nM
IC50 (hEag1 channels; IC50, whole-cell, pHext//pHint 7.4//6.4): 54 ± 12 nM
IC50 (hEag1 channels; IC50, whole-cell, pHext//pHint 7.4//8.4): 556 ± 69 nM
IC50 (hEag1 channels; IC50, whole-cell, pHext//pHint 8.4//7.35): 37 ± 7 nM
current blocked (hEag1 channels; [4]): 87 ± 3%
τblock (hEag1 channels; [4]): 317 ± 73 ms
slope of logIC50 versus difference between pHext and pHint (hEag1 channels; linear fit): −0.53
slope of linear fit of τblock^−1 versus concentration (hEag1 channels; [5]): 4 s^−1μM^−1
y intercept of linear fit of τblock^−1 versus concentration (hEag1 channels; [5]): 0.4 µM
time constant of block washout (hEag1 channels; pHext 7.4, pHint 6.4): 235 s
time course of block onset (hEag1 channels; pHext 7.4, pHint 6.4, 250 nM astemizole): 60 s
time constant of block washout (hEag1 channels; pHext 7.4, pHint 8.4): 25 s
time course of block onset (hEag1 channels; pHext 7.4, pHint 8.4, 5 μM astemizole): 20 s
Hill coefficient of dose–response plot (hEag1 channels; whole-cell, 80 mV): 1.32
Hill coefficient of fit to τblock versus concentration (hEag1 channels; whole-cell, 80 mV): 1.32
time constant of current decay (τblock) at the IC50 concentration (hEag1 channels; whole-cell, 80 mV): ~500 ms
τblock, maximum of Hill fit (hEag1 channels; whole-cell, 80 mV): 1.33 s
τblock, minimum of Hill fit (hEag1 channels; whole-cell, 80 mV): 0.024 s
effect on current (Kv2.1): no significant effects
Diprotonated form, percentile contribution ([1]; pH 6.4, calculated): 13.6%
Monoprotonated form, percentile contribution ([1]; pH 6.4, calculated): 85.7%
Unprotonated form, percentile contribution ([1]; pH 6.4, calculated): 0.7%
Diprotonated form, percentile contribution ([1]; pH 7.4, calculated): 1.4%
Monoprotonated form, percentile contribution ([1]; pH 7.4, calculated): 91.3%
Unprotonated form, percentile contribution ([1]; pH 7.4, calculated): 7.3%
predicted protonated fraction ([1]; pH 7.4 recording solution): 93%
Diprotonated form, percentile contribution ([1]; pH 8.4, calculated): 0.1%
Monoprotonated form, percentile contribution ([1]; pH 8.4, calculated): 55.7%
Unprotonated form, percentile contribution ([1]; pH 8.4, calculated): 44.2%
Structure (SMILES): COc1ccc(CCN2CCC(Nc3nc4ccccc4n3Cc3ccc(F)cc3)CC2)cc1 [astemizole]
